Source: PubChem
Wee1 stabilizer: blocks degradation of human Wee1 kinase; HeLa Luc-Wee1K328M stability, luciferase luminescence; 100% = proteasome inhibitor MG132 effect; reporter increase, % at 5 µM; 220,000 tested, 1.2% active; AID 1321;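 active means activation above the mean of all tested compounds plus 3 SD, set per screening run, cut at about 8.8% in these data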;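 further: cells exposed to compound for 20 h before luminescence read; 0% = DMSO alone and 100% = MG132 at 30 µM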
Target sequence (P30291 whole entry K328M): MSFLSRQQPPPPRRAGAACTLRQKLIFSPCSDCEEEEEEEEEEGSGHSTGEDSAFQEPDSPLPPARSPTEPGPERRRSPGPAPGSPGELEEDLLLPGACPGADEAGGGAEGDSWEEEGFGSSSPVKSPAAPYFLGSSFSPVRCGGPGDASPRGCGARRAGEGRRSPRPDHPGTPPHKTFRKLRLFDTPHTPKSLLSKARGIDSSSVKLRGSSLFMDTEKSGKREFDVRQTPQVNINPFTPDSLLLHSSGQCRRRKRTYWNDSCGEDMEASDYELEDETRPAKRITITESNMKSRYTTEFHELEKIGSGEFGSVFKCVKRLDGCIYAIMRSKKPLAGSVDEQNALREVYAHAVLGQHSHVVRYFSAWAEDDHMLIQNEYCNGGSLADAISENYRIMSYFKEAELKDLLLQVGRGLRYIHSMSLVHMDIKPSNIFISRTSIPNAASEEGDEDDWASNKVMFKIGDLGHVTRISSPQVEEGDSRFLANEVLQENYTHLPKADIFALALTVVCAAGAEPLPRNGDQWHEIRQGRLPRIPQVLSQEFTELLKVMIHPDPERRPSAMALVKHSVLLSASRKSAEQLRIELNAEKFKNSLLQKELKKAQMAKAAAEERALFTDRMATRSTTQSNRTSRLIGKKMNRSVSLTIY
Runt-SMMHC FRET: blocks binding of human RUNX1 Runt domain to CBFb-SMMHC | Q01196+Q13951 | Cerulean-Runt/Venus-CBFb-SMMHC FRET ratio 530/480, 1 h | inhibition, % at 20 µM | 220,000 tested, 0.74% active | AID 1434;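 active means mean inhibition across duplicate retests at 20 µM reaching about 50%, limit read from the data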;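 further: 0% = DMSO wells and 100% = wells with excess untagged CBFb-SMMHC; inhibitors lower the FRET ratio by blocking Runt binding to CBFb-SMMHC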
PHOSPHO1 block: blocks human PHOSPHO1 phosphatase activity; AID 1565; inhibition, % at 13.3 µM; recombinant PHOSPHO1, absorbance phosphatase assay; 290,000 tested, 1.1% active; in the data active means inhibition above about 60%
HMGR II inh: blocks class II HMG-CoA reductase of Enterococcus faecalis; inhibition, % at 10 µM; purified E. faecalis HMGR, NADPH absorbance 340 nm kinetic; 190,000 tested, 0.41% active;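 active means inhibition above a set limit, the median over all tested compounds plus 3 SD, cut at about 9.5% in these data; inconclusive means no clear call, values can overlap the other calls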;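 further: enzyme runs in reverse so mevalonate oxidation gives rising NADPH absorbance; 0% = complete reaction with DMSO and 100% = background rate lacking mevalonate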
RanGTP-Impb inh: inhibitors of RanGTP-importin-beta interaction, primary screen, biochemical, FRET, CFP-Ran, YFP-importin-beta, homogeneous | cell-free CFP-Ran/YFP-importin-beta FRET ratio | inhibition, % (no concentration beside the values) | 300,000 tested, 1.1% active | AID 2216;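 active means more than half of the replicate wells show a fall in the fluorescence ratio signal beyond about 16%, limit read from the data, passing the limit was not always enough; inconclusive means exactly half of the replicate wells pass the set limit; inactive means fewer than half of replicates pass the limit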;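 further: 0% = DMSO wells and 100% = Ran loaded with GDP instead of GTP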
Runt-CBFb FRET: Runt domain-CBFb interaction inhibition; inhibition, % at 20 µM; Q01196+Q13951; 220,000 tested, 0.46% active; AID 1496; Cerulean-Runt/Venus-CBFb FRET ratio 530/480, 1 h;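 active means inhibition over about 50% at 20 µM in the single-dose screen, limit read from the data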;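 further: 0% = DMSO wells and 100% = excess unlabeled CBFb competitor control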
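Doses: 20 µM compound in 1% DMSO | Material: Cerulean-labeled Runt domain protein | Amount: Each fluorescent fusion protein 100 nM | Schedule: Two 1 h room-temperature incubations shielded from light | Measured by: FRET fluorescence | Evaluation: Loss of energy transfer signal | Controls: Unlabeled CBFb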
Starred values were filed as active, the others as inactive; ? = inconclusive; . = no result shown. This is a sample that favours compounds with a hit; in the whole collection about 3.4% have one here.

SMILES	Wee1 stabilizer	Runt-SMMHC FRET	PHOSPHO1 block	HMGR II inh	RanGTP-Impb inh	Runt-CBFb FRET
CCCn1nnc(NC(=S)NC(=O)Cc2ccccc2)n1	-3	-5	8	-3	0	-2
Cn1ncc([N+](=O)[O-])c1C(=O)NC1CCCCC1	.	.	34	.	2	.
O=S(=O)(NC1CCc2ccccc21)c1ccc(S(=O)(=O)N2CCCC2)cc1 (stereo unspecified)	-4	1	20	2	-3	-1
CN1CCN(S(=O)(=O)c2ccc(Sc3nnc(-c4cccs4)n3-c3ccccc3)nc2)CC1	1	0	0	-6	2	0
CCOC(=O)c1c(-c2cccs2)csc1N	0	-1	-70	-4	-3	9
Cc1sc(-n2c(C)ccc2C)c(C#N)c1C	0	2	95*	-2	5	19
CCN(CC)c1ccc2cc(C(=O)Nc3ccccn3)c(=O)oc2c1	6	62*	-14	-1	161*	18
CCOC(=O)C1CCCN(S(=O)(=O)c2cc(C(=O)OC)n(C)c2)C1 (stereo unspecified)	.	.	25	.	-3	.
CCCCOC(=O)c1ccc(NC(=O)C(=O)CC(=O)c2ccc(OC)cc2)cc1	.	.	14	.	-4	.
CC(C)[C@H](N)c1nnc(SCC(=O)c2ccc(Cl)cc2)o1	-1	2	82*	-5	?	1
Cc1cccc(-n2c(CCn3nc(C)c([N+](=O)[O-])c3C)n[nH]c2=S)c1	2	3	97*	0	-1	5
Cc1ccn2c(=O)nc(SCC(=O)NC3CCCC3)nc2c1	.	.	.	.	18*	.
Cc1ccc(C)c(N2CCN(C(=O)C34CC5CC(C3)CC(n3nnc(C)n3)(C5)C4)CC2)c1	3	0	1	.	2	-6
O=C(CCCN1C(=O)/C(=C\c2cccs2)SC1=S)NNC(=O)c1cccnc1	10*	-1	28	-3	10	1
CCc1ccc2oc(C(=O)NCCc3ccc(S(N)(=O)=O)cc3)cc(=O)c2c1	.	.	14	.	-1	.
Cc1ccc(-n2nnnc2SCC(=O)c2cc(C)n(CC3CCCO3)c2C)cc1 (stereo unspecified)	.	-1	74*	-2	0	-1
c1ccc(-c2nnc(SCc3nnc(-c4cccs4)o3)o2)cc1	-1	-3	6	16*	-1	2
CCOc1ccc(NC(=O)C2CCCN(c3nc(C)cc(C)n3)C2)cc1 (stereo unspecified)	.	.	-13	.	1	.
Cc1ccc(C)c(N=C2CCCN2Cc2ccccc2)c1C#N	-1	-3	0	13*	0	-6
Cc1ccc(C(=O)ONc2ccc(N=NC(=O)c3ccccc3O)cc2)cc1	2	-16	69*	-10	?	1
COc1ccc(CCNC(=O)c2cc(-c3ccccn3)nc3c(Cl)cccc23)cc1OC	1	0	27	-4	24*	-1
Cc1ccc(C2=NS(=O)(=O)N(C)C(C(=O)N3CCCCC3)=C2)cc1	.	.	33	.	3	.
COC(=O)c1cc2c(=O)n3cccc(C)c3nc2n(Cc2cccnc2)c1=N	.	57*	-27	.	.	56*
N#C/C(=N\Nc1cccc2ccccc12)c1nnc2n1CCCCC2	-1	64	-31	-4	-6	-5
Cc1nc2c(C(=O)NCCC3=CCCCC3)c[nH]n2c(=O)c1Cl	-3	-2	82*	2	?	-3
SMILES	Wee1 stabilizer	Runt-SMMHC FRET	PHOSPHO1 block	HMGR II inh	RanGTP-Impb inh	Runt-CBFb FRET
CCOc1ccc(NC(=O)Nc2ccc(Cc3ccncc3)cc2)cc1	0	-10	37	.	2	-6
Cc1sc2nc(SCC(=O)c3cc(C)n(CC4CCCO4)c3C)n(C(C)C)c(=O)c2c1C (stereo unspecified)	0	0	79*	1	-5	4
CCN(CC)c1ccc(/C=C(/C#N)C(=O)NC(C)C)o1	0	-2	32	-3	-2	-5
CC(C)c1ccc(N(CC(=O)NCc2ccco2)C(=O)CCC(=O)Nc2nccs2)cc1	.	.	-4	.	-1	.
CCc1ccccc1N1CSC2=C(C#N)C(c3cc(OC)c(OC)cc3OC)CC(=O)N2C1 (stereo unspecified)	0	48	6	-5	-112	32
Cc1ccc2c(c1)[nH]c1c(=O)n(Cc3ccccn3)cnc12	1	-2	-4	3	2	-1
NC1=NC[C@H](Cc2ccc(O)cc2)N1CCC12CC3CC(CC(C3)C1)C2	.	4	40	.	4	0
Cc1nc2sc(C(c3ccco3)N3CCN(c4ccccc4F)CC3)c(O)n2n1 (stereo unspecified)	0	7	94*	0	0	19
CCc1cc(=O)[nH]c(SCC(=O)N2CCOCC2)n1	.	.	.	.	-2	.
O=C(CNS(=O)(=O)c1ccccc1)OCC(=O)c1ccccc1Cl	.	.	48	.	-3	.
CCOc1ccc2nc(SCC(=O)c3ccc(Cl)s3)sc2c1	-2	-3	62*	-1	-1	0
O=c1cc(C(F)(F)F)oc2c1ccc1ccccc12	2	0	22	3	?	-1
COc1ccc(N(C)S(=O)(=O)c2ccc3c(c2)NC(=O)CC(=O)N3)c(OC)c1	.	.	70*	.	0	.
C/C(=N/Nc1ccc(C(=O)O)cc1)c1ccc(O)c(O)c1O	1	9	-7	11*	-1	13
COc1ccccc1N1CCN(C(=O)CN(C2CCCCC2)S(C)(=O)=O)CC1	2	-1	6	1	-1	2
Cc1ccc(NC(=O)CCN2C(=O)C3C4CCC(C4)C3C2=O)cc1Cl (stereo unspecified)	.	.	46	.	-1	.
CCCCC(=O)Nc1nc(C)c(-c2csc(Nc3ccccc3OC)n2)s1	-1	2	94*	-2	1	6
O=C(Nc1ccc(O)cc1)c1ccc(NC(=O)C2CCCO2)cc1 (stereo unspecified)	.	.	66*	.	4	.
CCC1S/C(=C(\C#N)C(=O)NCc2ccco2)N(c2ccc(Br)cc2)C1=O (stereo unspecified)	-1	12	-7	-8	2	4
C=CCc1cc(C)ccc1OCCOCCn1ccnc1	0	2	-14	0	-1	-2
CCc1ccc2nc3nc(C)cc(C)c3c(N)c2c1	-2	44	4	0	149*	10
COc1ccccc1CNC(=O)CCN1C(=O)c2ccccc2C1=O	.	.	27	.	0	.
CC(=O)c1ccc(-n2c(-c3cc(-c4ccsc4)n[nH]3)n[nH]c2=S)cc1	-1	12	65*	-2	1	4
N#CC1=C(N)Oc2cc(N)ccc2C1c1cccc(F)c1 (stereo unspecified)	.	.	-14	.	38*	.
Cc1cc(=O)[nH]c(SCc2cccc3cccnc23)n1	11*	1	17	3	-3	0
COc1ccc(S(=O)(=O)N2CCCCCC2)cc1C(=O)OCc1cccc(OC)c1OC	.	.	.	.	1	.
